Test results reported in PMC3143253 (Journal of molecular biology, 2011).
“Also recorded” adds a separate entry of the source. No end group written: not given here. *: point of attachment. X1 = CN(C)c1ccc2c(-c3ccc(N4C(=O)CC(*)C4=O)cc3C(=O)[O-])c3ccc(N(C)C)cc3[o+]c2c1

Assays:
CaM [1] = target: T1, CaM (Homo sapiens, UniProt P0DP23); assay: Isothermal titration calorimetry; type: binding; conditions: 10 mM MOPS, 2 mM CaCl2, 100 mM NaCl, pH 7.4, 30 °C
[2] = target: CaM (I-CaM, IAEDANS-labeled CaM-K75C) (Homo sapiens, UniProt P0DP23, K76C); assay: I-CaM fluorescence titration of water-soluble peptides; type: binding; conditions: 0.1 mM CaCl2 versus 0.3 mM EDTA
[3] = system: 15N-labeled Ca^2+-loaded CaM; assay: 1H,15N-HSQC NMR titration of 15N-labeled CaM; type: binding; conditions: Ca^2+-CaM, 310 K
[4] = system: D/A-CaM (donor/acceptor-labeled CaM); assay: FRET measurements using D/A-CaM; type: binding; conditions: compared with CaMKII-derived peptide; calcium-containing buffer, pH 7.4
Solubility = type: physicochemical
CaM [5] = target: T1, CaM; assay: CaM titration to TMR-CLS liposomes, TMR fluorescence; type: binding; conditions: pH 7.4; for association with CaM in 15% POPS liposomes: 15% POPS / 85% POPC liposomes, absence and presence of calcium
Collisional fluorescence = type: binding; conditions: pH 7.4
I-CaM = I-CaM (Homo sapiens, UniProt P0DP23, K76C); assay: I-CaM titration to CLS liposomes, Trp315 to IAEDANS energy transfer; type: binding
Procedure, shortened: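 Unlabelled CLS (30 nM) in liposomes was titrated with IAEDANS-labelled cysteine-mutant CaM. Its concentration came from IAEDANS absorbance. Buffer was 10 mM MOPS, 100 mM NaCl, pH 7.4, with 0.3 mM EDTA or 1 mM CaCl2, at 20 °C. Excitation was 295 nm, and Trp quenching was read at 333 nm. Spectra were averaged over 3 scans and corrected with empty liposomes. Kd came from a hyperbolic fit.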

CaM [6] = target: T1, CaM; assay: Overall affinity of CaM for L-selectin cytoplasmic domain; type: binding; conditions: phosphatidylserine content mimics that in the inner leaflet of the cell plasma membrane
[7] = Far-UV CD spectroscopy in liposomes; type: physicochemical; conditions: 1 mM MOPS, pH 7.4, 20 °C
Procedure, shortened: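 CLS reconstituted into large unilamellar vesicles (extruded, 400-nm filter) at about 10 μM in 1 mM MOPS, pH 7.4. Far-UV spectra (190–260 nm) were taken in a 0.1-cm cuvette at 20 °C with 0.2 nm steps and 10 scans each, corrected against empty liposomes. CLS content was measured by Trp emission after dissolving in 2% SDS, against a standard curve.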

[8] = cited from earlier work

Compound: ARRLKKGKKSKRSMNDPY [ARR18]
- N (stoichiometry of binding) (CaM [1]; ARR18 316 μM in 10 μl increments into 27.6 μM CaM, one-site model): 0.92±0.05
- ΔH (enthalpy change per mole of ligand) (CaM [1]; ARR18 316 μM into 27.6 μM CaM, one-site model): -0.77 ± 0.07 kcal/mol
- ΔS (entropy change) (CaM [1]; derived from Ka and ΔH): 21.7 cal/mol·K
- effect of calcium on association with CaM [2]: calcium does not influence the association of CaM with ARR18
- CaM lobes bound ([3]; 10 mM MOPS, 100 mM NaCl, 5 mM CaCl2, pH 6.3): binds to both the N- and C-lobes of Ca^2+-CaM
- nature of the binary complex ([3]; saturating concentrations of ARR18, pH 6.3): dynamic and exist as an ensemble of interconverting conformers
- conformation of bound CaM [4]: much more extended conformation
- solubility in water / aqueous solutions (Solubility): soluble in water up to millimolar concentration

Compound: KLDKSFSMIKEGDYNPLFIPVAVMVTAFSGLAFIIWLARRLKKGKKSKRSMNDPY [CLS]
- association with CaM in 15% POPS liposomes (CaM [5]): does not associate
- location of cytoplasmic domain relative to membrane surface (Collisional fluorescence; POPC liposomes with 0–15% POPS, 20 °C): located closer to the surface of membranes that have higher concentrations of negatively charged lipids
- effect of calcium on interaction with CaM (I-CaM; CLS in POPC liposomes, CaCl2 versus EDTA): independent of calcium ion
- quenching of Trp315 fluorescence by I-CaM (I-CaM; unlabeled CLS in 15% POPS liposomes, pH 7.4): did not produce a significant quenching of Trp315 fluorescence
- interaction with CaM (summary) (CaM [6]): undetectable; also recorded: fails to bind
- solubility in water / aqueous solutions (Solubility): not soluble in aqueous solutions
- secondary structure by CD ([7]; POPC and 15% POPS liposomes, minima at 208 and 222 nm): characteristic of the α-helical secondary structure
- α-helical content in 15% POPS versus POPC liposome ([7]; ellipticity at 222 nm): less α-helical secondary structure in the 15% POPS liposome than in the POPC liposome

Compound: KLDKSFSMIKEGDYNPLFIPVAVMVTAFSGLAFIIWLARRLKKGKKSKRC(X1)MNDPY [TMR-CLS]
- association with CaM in 15% POPS liposomes (CaM [5]): does not bind
- change in TMR fluorescence emission on addition of CaM (CaM [5]; 15% POPS liposomes, up to 10 μM CaM, 10 mM MOPS, 100 mM NaCl, 1 mM EDTA or 0.1 mM CaCl2): little change in TMR fluorescence emission
- effect of NaNO3 on TMR fluorescence (15% POPS versus POPC liposomes) (Collisional fluorescence; 150 mM NaI, increasing NaNO3, 10 mM MOPS, ex 542 nm, em 575 nm): quenched more significantly in 15% POPS liposomes compared to POPC liposomes

Compound: NCCCCCCNS(=O)(=O)c1cccc2c(Cl)cccc12 [W-7]
- membrane binding and surface potential [8]: directly bind to membrane and alter the electrostatic surface potential
